Source: ChEMBL document CHEMBL4627381, “Licochalcone A Selectively Resensitizes ABCG2-Overexpressing Multidrug-Resistant Cancer Cells to Chemotherapeutic Drugs” (J Nat Prod, 2020)

Key:
[1] = molecular target: T1, ABCG2 (Homo sapiens, UniProt Q9UNQ0); assay: Modulation of ABCG2 (unknown origin) expressed in High Five insect cell vesicle membrane assessed as maximal stimulation of ATPase activity after 20 mins by colorimetric assay relative to baseline; conditions: membrane vesicles of High Five insect cells expressing ABCG2, read-out: Activity
T1 sequence (Q9UNQ0 whole entry): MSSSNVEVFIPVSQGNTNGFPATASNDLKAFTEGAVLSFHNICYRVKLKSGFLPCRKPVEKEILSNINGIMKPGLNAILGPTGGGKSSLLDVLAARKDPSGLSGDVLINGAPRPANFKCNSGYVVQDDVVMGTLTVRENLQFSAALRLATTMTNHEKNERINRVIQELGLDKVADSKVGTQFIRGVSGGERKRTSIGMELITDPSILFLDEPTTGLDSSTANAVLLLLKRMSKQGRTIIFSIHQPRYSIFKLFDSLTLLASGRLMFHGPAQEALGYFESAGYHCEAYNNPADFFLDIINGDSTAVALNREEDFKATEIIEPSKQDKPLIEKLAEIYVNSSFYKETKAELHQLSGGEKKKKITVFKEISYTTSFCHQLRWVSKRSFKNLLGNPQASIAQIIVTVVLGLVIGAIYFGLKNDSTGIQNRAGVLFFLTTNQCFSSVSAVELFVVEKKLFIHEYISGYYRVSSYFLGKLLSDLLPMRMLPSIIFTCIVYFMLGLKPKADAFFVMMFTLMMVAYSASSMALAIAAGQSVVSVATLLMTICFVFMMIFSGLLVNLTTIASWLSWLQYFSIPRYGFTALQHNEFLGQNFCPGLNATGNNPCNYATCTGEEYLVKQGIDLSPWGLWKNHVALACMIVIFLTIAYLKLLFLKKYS
Procedure, shortened: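 Membrane vesicles from ABCG2-expressing High Five cells were incubated with LCA (0–390 μM) at 37 °C for 20 min in 50 mM MES-Tris pH 6.8 with ouabain, DTT, NaN3, EGTA and KCl, ±0.3 mM vanadate. Liberated Pi was read by molybdate/ascorbate colorimetry at 880 nm. Vi-sensitive activity = activity minus activity with vanadate; mean ± SD of three experiments.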

[2] = tested on: S1; assay: Induction of apoptosis in human S1 cells assessed as late apoptotic cells at 10 uM incubated for 48 hrs by annexin V/propidium iodide staining based flow cytometry (reference value: 3.6%); assay type: functional
Procedure, shortened: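 S1 cells were exposed for 48 h to DMSO, 10 μM compound, 5 μM topotecan, or 5 μM topotecan plus 10 μM compound. They were then stained with 1.25 μg/mL annexin V–FITC and 0.1 mg/mL PI for 15 min at room temperature. 10000 cells per sample were analysed by flow cytometry; three independent experiments.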

[3] = molecular target: T2, Broad substrate specificity ATP-binding cassette transporter ABCG2 (Homo sapiens, UniProt Q9UNQ0); assay: Reversal of ABCG2 (unknown origin)-mediated multidrug resistance in human H460-MX20 cells assessed as fold change in topotecan IC50 at 3 uM after 72 hrs by MTT assay relative to topotecan IC50; assay type: cell-based
T2 sequence (Q9UNQ0 whole entry): T1 sequence (Q9UNQ0 whole entry)
Procedure, shortened: (§1)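 Cells held drug-free 7 days, seeded at 5000 per well for 24 h, then exposed 72 h to mitoxantrone or topotecan dilutions with DMSO (≤0.5%), LCA 0.5–3.0 μM, or Ko143 1.0 μM. Viability was read by MTT. IC50 came from fitted dose-response curves of three independent experiments. Fold-reversal = IC50 without modulator divided by IC50 with modulator.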

[4] = molecular target: T2, Broad substrate specificity ATP-binding cassette transporter ABCG2; assay: Reversal of ABCG2 (unknown origin)-mediated multidrug resistance in human H460-MX20 cells assessed as fold change in mitoxantrone IC50 at 1 uM after 72 hrs by MTT assay relative to mitoxantrone IC50; assay type: cell-based; procedure, shortened: as §1
[5] = molecular target: T2, Broad substrate specificity ATP-binding cassette transporter ABCG2; assay: Reversal of ABCG2 (unknown origin)-mediated multidrug resistance in human S1-M1-80 cells assessed as fold-change in topotecan IC50 at 1 uM after 72 hrs by MTT assay relative to topotecan IC50; assay type: cell-based; conditions: s1-m1-80, 72 h
Procedure, shortened: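 MTT readout in S1-M1-80 colon cancer cells (mitoxantrone-selected, held in 80 μM mitoxantrone, then drug-free 7 days before assay). Cells were seeded at 5000/well for 24 h, then given increasing mitoxantrone or topotecan with DMSO or non-toxic modulator for 72 h at 37 °C. IC50 came from fitted dose-response curves (at least three independent experiments). Fold-reversal = IC50 without modulator ÷ IC50 with modulator.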

[6] = tested on: S1; assay: Effect on topotecan-induced cytotoxicity against human S1 cells assessed as fold change in topotecan IC50 at 3 uM after 72 hrs by MTT assay relative to topotecan IC50; assay type: functional
Procedure, shortened: (§2)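 Parental S1 colon and H460 lung cancer cells were exposed for 72 h to a mitoxantrone or topotecan concentration series, with or without modulator at 0.5–3.0 μM, and read by MTT. Fold-reversal is IC50 without modulator divided by IC50 with modulator, taken from dose-response curves of three independent experiments.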

[7] = tested on: S1; assay: Effect on mitoxantrone-induced cytotoxicity against human S1 cells assessed as fold change in mitoxantrone IC50 at 0.5 uM after 72 hrs by MTT assay relative to mitoxantrone IC50; assay type: functional; procedure, shortened: as §2
[8] = molecular target: T3, Multidrug resistance-associated protein 1 (Homo sapiens, UniProt P33527); assay: Reversal of human ABCC1-mediated multidrug resistance in HEK293/MRP1 cells assessed as fold-change in etoposide IC50 at 3 uM after 72 hrs by CCK8 relative to etoposide IC50; assay type: cell-based
T3 sequence (P33527 whole entry): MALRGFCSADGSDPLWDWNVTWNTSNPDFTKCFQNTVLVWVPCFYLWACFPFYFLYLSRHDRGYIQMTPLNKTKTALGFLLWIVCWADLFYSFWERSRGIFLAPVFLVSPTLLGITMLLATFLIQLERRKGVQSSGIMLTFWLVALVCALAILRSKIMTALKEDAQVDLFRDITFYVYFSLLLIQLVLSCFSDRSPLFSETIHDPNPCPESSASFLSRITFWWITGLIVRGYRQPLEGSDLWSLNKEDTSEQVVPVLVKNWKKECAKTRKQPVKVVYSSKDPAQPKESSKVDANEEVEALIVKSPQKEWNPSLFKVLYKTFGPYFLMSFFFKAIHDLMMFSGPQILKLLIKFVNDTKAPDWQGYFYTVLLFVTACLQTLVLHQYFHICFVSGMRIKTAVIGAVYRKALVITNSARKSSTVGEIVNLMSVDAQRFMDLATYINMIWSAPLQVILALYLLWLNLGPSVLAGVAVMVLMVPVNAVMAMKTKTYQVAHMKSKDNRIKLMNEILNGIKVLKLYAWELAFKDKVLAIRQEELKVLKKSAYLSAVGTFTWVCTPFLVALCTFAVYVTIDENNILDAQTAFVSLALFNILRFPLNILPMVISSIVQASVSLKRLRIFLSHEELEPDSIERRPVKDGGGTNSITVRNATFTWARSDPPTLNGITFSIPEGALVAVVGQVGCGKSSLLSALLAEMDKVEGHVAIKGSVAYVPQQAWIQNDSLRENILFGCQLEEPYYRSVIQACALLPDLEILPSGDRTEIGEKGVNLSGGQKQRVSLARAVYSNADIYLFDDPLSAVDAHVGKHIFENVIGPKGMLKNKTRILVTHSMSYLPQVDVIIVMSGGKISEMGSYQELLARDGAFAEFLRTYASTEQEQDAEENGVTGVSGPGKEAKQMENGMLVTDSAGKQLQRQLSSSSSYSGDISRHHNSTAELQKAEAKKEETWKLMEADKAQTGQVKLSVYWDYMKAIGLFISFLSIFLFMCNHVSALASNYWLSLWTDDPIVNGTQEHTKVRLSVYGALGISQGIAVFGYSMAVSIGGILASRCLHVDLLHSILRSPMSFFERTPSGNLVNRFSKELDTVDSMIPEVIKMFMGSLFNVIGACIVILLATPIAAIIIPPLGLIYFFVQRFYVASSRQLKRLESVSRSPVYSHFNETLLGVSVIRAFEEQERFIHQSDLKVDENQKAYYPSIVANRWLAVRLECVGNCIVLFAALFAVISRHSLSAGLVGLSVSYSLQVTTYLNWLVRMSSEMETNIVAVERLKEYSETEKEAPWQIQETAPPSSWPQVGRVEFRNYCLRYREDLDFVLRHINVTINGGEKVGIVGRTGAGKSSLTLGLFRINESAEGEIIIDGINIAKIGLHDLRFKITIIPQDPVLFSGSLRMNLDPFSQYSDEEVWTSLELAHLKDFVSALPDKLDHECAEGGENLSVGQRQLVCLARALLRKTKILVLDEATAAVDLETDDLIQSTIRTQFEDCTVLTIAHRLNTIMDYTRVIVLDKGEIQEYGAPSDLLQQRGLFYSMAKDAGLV
Procedure, shortened: (§3)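 Cells were seeded at 5000/well for 24 h, then given colchicine, etoposide, mitoxantrone or topotecan ± non-toxic modulator (0.5–3.0 μM) for 72 h, with DMSO up to 0.5%. IC50 came from fitted curves (mean ± SD, three experiments). Fold-reversal = IC50 without modulator ÷ IC50 with modulator.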

[9] = molecular target: T3, Multidrug resistance-associated protein 1; assay: Reversal of human ABCC1-mediated multidrug resistance in HEK293/MRP1 cells assessed as fold-change in etoposide IC50 at 0.5 uM after 72 hrs by CCK8 relative to etoposide IC50; assay type: cell-based; procedure, shortened: as §3
[10] = tested on: HEK293; assay: Effect on etoposide-induced cytotoxicity against HEK293 cells assessed as fold change in etoposide IC50 at 2 uM after 72 hrs by CCK8 assay relative to etoposide IC50; assay type: cell-based; conditions: human, hek293, 72 h
Procedure, shortened: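 Reversal assay in parental pcDNA-HEK293 and transfected HEK293 lines (ABCB1 for colchicine, ABCC1 for etoposide, ABCG2 for mitoxantrone/topotecan). Substrate drug series was given with or without nontoxic modulator (0.5, 1.0, 2.0 or 3.0 μM) for 72 h, with a CCK-8 read-out. Fold-reversal is substrate IC50 without modulator divided by IC50 with modulator. Three independent experiments.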

[11] = molecular target: ATP-dependent translocase ABCB1 (Homo sapiens, UniProt P08183); assay: Reversal of human ABCB1-mediated multidrug resistance in HEK293/MDR19 cells assessed as fold change in colchicine IC50 at 0.5 uM after 72 hrs by CCK8 relative to colchicine IC50; assay type: cell-based; procedure, shortened: as §3
ATP-dependent translocase ABCB1, sequence (P08183 whole entry): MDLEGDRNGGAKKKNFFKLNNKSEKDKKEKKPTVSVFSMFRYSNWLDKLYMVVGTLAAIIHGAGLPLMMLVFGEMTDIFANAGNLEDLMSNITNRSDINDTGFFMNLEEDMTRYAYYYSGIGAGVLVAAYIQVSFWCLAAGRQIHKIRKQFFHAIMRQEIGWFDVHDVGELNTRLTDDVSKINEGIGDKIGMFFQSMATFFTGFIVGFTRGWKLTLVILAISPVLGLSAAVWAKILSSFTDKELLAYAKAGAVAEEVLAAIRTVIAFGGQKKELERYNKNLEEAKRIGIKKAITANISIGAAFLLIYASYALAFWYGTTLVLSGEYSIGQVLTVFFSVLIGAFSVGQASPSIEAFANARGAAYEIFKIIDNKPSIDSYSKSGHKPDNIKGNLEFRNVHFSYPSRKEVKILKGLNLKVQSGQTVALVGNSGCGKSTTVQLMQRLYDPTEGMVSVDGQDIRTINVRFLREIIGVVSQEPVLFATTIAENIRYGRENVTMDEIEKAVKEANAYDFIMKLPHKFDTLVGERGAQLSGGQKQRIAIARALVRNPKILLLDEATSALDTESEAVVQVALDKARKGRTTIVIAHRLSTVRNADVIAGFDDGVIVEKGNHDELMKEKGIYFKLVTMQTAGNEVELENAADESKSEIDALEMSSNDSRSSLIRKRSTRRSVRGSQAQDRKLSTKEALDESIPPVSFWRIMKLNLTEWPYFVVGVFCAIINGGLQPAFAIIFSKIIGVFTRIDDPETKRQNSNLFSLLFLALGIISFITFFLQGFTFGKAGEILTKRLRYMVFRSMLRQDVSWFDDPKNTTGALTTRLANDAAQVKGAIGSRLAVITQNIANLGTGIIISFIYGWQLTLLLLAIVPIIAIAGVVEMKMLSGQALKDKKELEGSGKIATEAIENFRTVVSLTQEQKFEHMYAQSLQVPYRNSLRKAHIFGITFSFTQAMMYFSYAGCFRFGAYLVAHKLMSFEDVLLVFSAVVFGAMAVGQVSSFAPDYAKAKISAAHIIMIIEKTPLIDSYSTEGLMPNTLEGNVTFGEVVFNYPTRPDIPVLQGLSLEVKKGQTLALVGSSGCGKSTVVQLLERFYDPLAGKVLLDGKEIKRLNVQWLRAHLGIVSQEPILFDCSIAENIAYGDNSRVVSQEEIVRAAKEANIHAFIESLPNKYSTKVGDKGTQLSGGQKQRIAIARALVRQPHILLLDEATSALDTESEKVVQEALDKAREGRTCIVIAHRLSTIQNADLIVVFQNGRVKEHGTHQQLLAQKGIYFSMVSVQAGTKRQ

[12] = molecular target: T2, Broad substrate specificity ATP-binding cassette transporter ABCG2; assay: Reversal of human ABCG2-mediated multidrug resistance in HEK293/R482 cells assessed as potentiation of topotecan-induced cytotoxicity after 72 hrs by CCK8 assay; assay type: cell-based; procedure, shortened: as §3
[13] = molecular target: T2, Broad substrate specificity ATP-binding cassette transporter ABCG2; assay: Reversal of human ABCG2-mediated multidrug resistance in HEK293/R482 cells assessed as potentiation of mitoxantrone-induced cytotoxicity after 72 hrs by CCK8 assay; assay type: cell-based; procedure, shortened: as §3

Emax at 20 min [1]: 150% | fold change (FC) [3]: 10.1 | fold change (FC) [5]: 16.6 | fold change (FC) [8]: 1.1 | fold change (FC) [9]: 1.2 | fold change (FC) [11]: 1
SMILES: C=CC(C)(C)c1cc(/C=C/C(=O)c2ccc(O)cc2)c(OC)cc1O [LICOAGROCHACONE A]
Activity [2]: 2.7% | fold change (FC) [4]: 13.4 | fold change (FC) [6]: 0.9 | fold change (FC) [7]: 1.1 | fold change (FC) [10]: 0.7 | Activity [12]: Dose-dependent effect | Activity [13]: Dose-dependent effect
